From PubChem BioAssay
Hits are enriched below; roughly 2.2% of the tested compounds scored in any of these assays.
DDE Tn6 FP inh = disrupts Tn6 cyclic peptide binding to fibrin D-Dimer-E complex; AID 720509; inhibition, % at 8.3 µM; hit rate 0.21% among 370,000; P02675; Fibrin DD(E) TRITC-Tn6 fluorescence polarization displacement;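 active = inhibition above a per-campaign cutoff: mean of compounds within control limits plus 3 SD, cut at about 15% in these data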
DDE Tn7 FP inh = inhibitors of Tn7 peptide binding to human fibrin DD(E) | P02675 | FP displacement of FITC-Tn7 peptide from fibrin DD(E); 0% = median of compound wells per plate | inhibition, % at 8.3 µM | hit rate 0.13% among 370,000;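 active = inhibition above the mean of compounds falling within the control limits plus 3 SD of them, cut at about 14% in these data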
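Measure: % inhibition scaled between sample-field median and high-control FP; Test system: human fibrin DD(E); Quantity: 2 µM final DD(E) protein; Doses: one dose, 8.3 µM nominal; Schedule: compound with protein 10 min, then 3 h after probe, room temperature; Detection: fluorescence polarization; Medium: Tris buffer with calcium and detergent, pH 7.8.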
Neddylation inh = blocks human cullin neddylation. P61081+Q13564. TR-FRET cullin neddylation, biochemical. calls only at 25 µM. hit rate 0.58% among 360,000. AID 651699; in the data active = inhibition above about 36%
proKLK7 act = proKLK7 (human) activation, primary screen. hit rate 0.9% among 370,000. purified proKLK7, EDANS-DABCYL substrate fluorescence; 100% is mature enzyme control, 0% vehicle. P49862. activation, % at 7 µM. AID 652039;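 active = activation above the mean of all tested compounds plus 3 SD, computed per campaign excluding outliers beyond control limits, cut at about 13% in these data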
Target sequence (P49862 whole entry, looked up): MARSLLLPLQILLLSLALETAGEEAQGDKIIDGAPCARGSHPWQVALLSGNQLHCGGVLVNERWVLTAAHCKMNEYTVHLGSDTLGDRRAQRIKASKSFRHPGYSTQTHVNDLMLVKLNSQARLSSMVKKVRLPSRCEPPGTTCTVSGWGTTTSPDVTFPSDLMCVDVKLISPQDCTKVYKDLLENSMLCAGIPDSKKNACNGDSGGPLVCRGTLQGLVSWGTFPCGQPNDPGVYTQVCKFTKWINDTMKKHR
SKN-1 inh = C. elegans SKN-1 inhibition; inhibition, % at 21.8 µM; C. elegans VP596 Pgst-4::GFP/RFP ratio, acrylamide-induced, 24 h; hit rate 0.49% among 360,000;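 active = interference check ratio from 0.5 to 1.5 plus GFP to RFP signal ratio inhibition reaching or exceeding a fixed threshold, cut at about 30% in these data, passing the limit was not always enough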
MT1-MMP act inh = blocks activation of human MT1-MMP; AID 651647; hit rate 0.061% among 360,000; HT1080 RFP-PRO-GFP cells, GFP/RFP ratio fluorescence, overnight; percent of plate control window, DMSO zero; GFP/RFP ratio change, % at 20 µM; P50281;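 active = GFP/RFP ratio change of at least 30% with cell ATP level not reduced by more than half and red fluorescence within 50% of control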
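Test system: HT1080 RFP-PRO-GFP cells; Benchmarks: DMSO and RFP-L50D-GFP cell wells; Timing: cells overnight before dosing, compound overnight, 37 °C, 5% CO2; Compound: one 20 µM compound dose with 1% DMSO; Read-out: GFP/RFP fluorescence ratio.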
Neddyl inh conf = confirmation of human cullin neddylation inhibitors | shares compounds with Neddylation inh | hit rate 13% among 1,800 | TR-FRET cullin neddylation biochemical assay | calls only at 25 µM; in the data active = inhibition above about 40%;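 note: neddylation substrate is the cullin 1 ring ligase complex with SKP2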
proKLK7 act conf = confirmation of human kallikrein-7 zymogen activators | hit rate 68% among 3,200 | purified proKLK7, EDANS-DABCYL substrate fluorescence; scaled: vehicle 0, mature enzyme 100 | activation, % at 7 µM | shares compounds with proKLK7 act | AID 686949;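 active = activation, as change over the incubation, above the mean of all tested compounds plus 3 SD, cut at about 13% in these data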
EDANS-DABCYL int = counter-screen for kallikrein-7 activators: EDANS-DABCYL optical interference | shares compounds with proKLK7 act | EDANS-DABCYL substrate fluorescence interference, no enzyme, 4 h; solvent 0%, active enzyme control 100% | activation, % at 7 µM | hit rate 80% among 3,200 | AID 686952;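 active = activation above the all-compound mean plus 3 SD, ignoring values outside control-based bounds, cut at about 4.8% in these data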;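 note: value is the 4 h activation minus the activation read at time zero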
EDANS interf = EDANS fluorescence interference in dose response, no enzyme | AID 720493 | shares compounds with proKLK7 act | hit rate 20% among 250 | EDANS-DABCYL peptide fluorescence interference | EC50, µM;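 active = compounds that raise the fluorescence signal in this interference counterscreen, with EC50 at or below 10 µM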;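 note: intact quenched peptide substrate alone read at 355 nm excitation and 520 nm emission; signal is fluorescence gain from T0 to T4 after four hours at room temperature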
Large screens that a line does not name were inactive (follow-up assays come after a bar, where shown).

COc1ccccc1NC(=O)Cn1nnc(C(=O)NCc2ccc3c(c2)OCO3)c1N	none
Nc1nc(-n2cnnc2)nn1-c1ccccc1	none
COC(=O)CN1C(=S)N(c2ccc(OC)cc2)C(=O)C1CC(=O)Nc1ccc(F)cc1 (stereo unspecified)	none
CN(C)CCCNC(=O)C[C@H]1C[C@H](C(=O)N2CCCCC2)[C@@]2(C)c3[nH]c4cc(-c5ccco5)ccc4c3CCN2C1=O	Neddylation inh active, proKLK7 act 97 (no result: MT1-MMP act inh) | Neddyl inh conf inactive | proKLK7 act conf 86 | EDANS-DABCYL int 109
Cn1ncc2c(=O)n(/N=C/c3ccccc3)cnc21	none
O=c1[nH]c2ccccc2nc1-c1ccccc1	Neddylation inh active | Neddyl inh conf active
O=C(Nc1ccc2c(c1)C(=O)NC2=O)c1ccc(S(=O)(=O)N2CCCC2)cc1	Neddylation inh active, proKLK7 act 86.4 | Neddyl inh conf inactive | proKLK7 act conf 89.5 | EDANS-DABCYL int 39.5 | EDANS interf 8.5
CC(C)c1ccc(CNc2ccc([N+](=O)[O-])cn2)cc1	none
CCOC(=O)N1CCC(N2CCN(S(=O)(=O)CC)CC2)CC1	none (no result: DDE Tn6 FP inh, DDE Tn7 FP inh, proKLK7 act)
Clc1cc(Cl)c2nc(N3CCCCC3)sc2c1	none
O=C(NCc1nnc(SCC(=O)N2CCCCC2)o1)c1c(F)cccc1F	none
Cc1[nH]c2ccccc2c1/C=N/NC(=O)c1cccc(S(=O)(=O)Nc2ccccc2Cl)c1	Neddylation inh active | Neddyl inh conf inactive
CCOCCCn1c(C)nc2c(c1=O)c1nc3ccccc3nc1n2CCC1=CCCCC1	Neddylation inh active | Neddyl inh conf inactive
CC(C)n1c(O)c(N=NC(=O)CNC(=O)CCc2ccccc2)c2ccccc21	none
COc1ccc(-c2csc(NC(=O)c3ccc(S(=O)(=O)N4CCc5ccccc5C4)cc3)n2)c(OC)c1	proKLK7 act 54.8 | proKLK7 act conf 58.7 | EDANS-DABCYL int 78.9
CCOC(=O)Nc1ccc2c3c(cccc13)-c1ccccc1-2	none (not shown: Neddylation inh)
Cc1c(Cl)cccc1N1C(=O)CC(N(O)c2ccccc2)C1=O (stereo unspecified)	proKLK7 act 759 | proKLK7 act conf 676 | EDANS-DABCYL int 671
